From ChEMBL document CHEMBL3351569, “Synthesis and antiproliferative activity of some new thieno[2,3-d]pyrimidin-4(3H)-ones containing 1,2,4-triazole and 1,3,4-thiadiazole moiety” (Eur J Med Chem, 2014) come the findings set out here.

The test system of assay [1] is HepG2. In words: Cytotoxicity against human HepG2 cells assessed as reduction in cell viability after 24 hrs by MTS assay. The class given is functional, cell-based. Particulars: HepG2, 24 h. In outline:
(§1)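 Compounds were dissolved in DMSO at 4 mg/ml (stock) and diluted 1:10, 1:100, 1:1000 and 1:10 000. Cells were incubated 24 h with compound, with untreated cells in unmodified medium as the control. MTS reagent was then added for 2 h at 37°C under 5% CO2/95% air, and absorbance was read at 490 nm. Viability is expressed as % of untreated control (100%) at each concentration, and IC50/EC50 were calculated from it.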

The subject of assay [2] is HeLa. In words: Cytotoxicity against human HeLa cells assessed as reduction in cell viability after 24 hrs by MTS assay. The class given is functional, cell-based. In a few lines:
as §1

The test system of assay [3] is MDA-MB-231. The assay is described as follows: Antiproliferative activity against human MDA-MB-231 cells by CellTiter-96 non-radioactive assay. The assay is classed as functional, cell-based. In outline:
as §1

Assay [4] in a line: Antiproliferative activity against human LEP-3 cells by CellTiter-96 non-radioactive assay. The class given is cell-based. In a few lines:
as §1

For assay [5], the system named is HT-29. In words: Antiproliferative activity against human HT-29 cells by CellTiter-96 non-radioactive assay. The class given is functional, cell-based. In outline: as §1
Assay [6] has as its system HeLa. The assay is described as follows: Antiproliferative activity against human HeLa cells by CellTiter-96 non-radioactive assay. The class given is functional, cell-based. In outline:
as §1

In assay [7] the test system is MDA-MB-231. In words: Cytotoxicity against human MDA-MB-231 cells assessed as reduction in cell viability after 24 hrs by MTS assay. The assay is classed as functional, cell-based. Particulars: MDA-MB-231, 24 h. In a few lines:
as §1

Assay [8] can be described thus: Cytotoxicity against human LEP-3 cells assessed as reduction in cell viability after 24 hrs by MTS assay. To be noted: LEP-3, 24 h. The assay is classed as cell-based. In outline: as §1
Assay [9] has as its system HT-29. In words: Cytotoxicity against human HT-29 cells assessed as reduction in cell viability after 24 hrs by MTS assay. The class given is functional, cell-based. Particulars: HT-29, 24 h. In a few lines: as §1
Assay [10] has as its system HepG2. The assay is described as follows: Antiproliferative activity against human HepG2 cells by CellTiter-96 non-radioactive assay. The class given is functional, cell-based. In outline: as §1

For `O=c1[nH]c(Cc2nnc(S)n2-c2ccccc2)nc2sc3c(c12)CCCC3`, the IC50 worked out at 1800 µM in [1] and 0.00095 µM in assay [2]. The EC50 came out at 1.2 µM in assay [3], 0.46 µM in assay [4] and 1.8 µM in assay [5].

On to `Cc1c(C(=O)O)sc2nc(Cc3nnc(S)n3-c3ccccc3)[nH]c(=O)c12`, for which, in assay [1], the IC50 is 0.29 µM. For the same compound, the EC50 was 0.3 µM in assay [3], 0.12 µM in [6], 1.21 µM in assay [4] and 0.86 µM in [5].

For the compound `CCNc1nnc(Cc2nc3sc4c(c3c(=O)[nH]2)CCCC4)s1`, the IC50 in assay [1] is 0.21 µM; in assay [2], 3.8 µM; in assay [7], 1.26 µM; in [8] it was 0.44 µM; in [9], 0.097 µM.

With `CCNc1nnc(Cc2nc3sc(C(=O)OCC)c(C)c3c(=O)[nH]2)s1`, the half-maximal inhibitory concentration (IC50) in assay [2] was determined as 3.31 µM; in assay [7] it was 0.0012 µM. The EC50 in assay [4] was found to be 0.31 µM; in assay [10] it was 1.26 µM; in [5], 0.42 µM.

With `O=c1[nH]c(Cc2nnc(Nc3ccccc3)s2)nc2sc3c(c12)CCCC3`, the half-maximal inhibitory concentration (IC50) in assay [1] was 1.23 µM; in [2], 1.85 µM; in assay [7], 0.0374 µM; in assay [8], 3.17 µM; in [9] it was 0.13 µM.

As to `CCOC(=O)c1sc2nc(Cc3nnc(Nc4ccccc4)s3)[nH]c(=O)c2c1C`, the 50% inhibitory concentration (IC50) worked out at 0.88 µM in [1] and 2.3 µM in assay [2]. Moreover, the EC50 in assay [3] was 0.0018 µM; in assay [4], 0.26 µM; in assay [5], 1.5 µM.

As for `NNC(=O)Cc1nc2sc3c(c2c(=O)[nH]1)CCCC3`, the EC50 was found to be 1.54 µM in assay [3]; 2.52 µM in assay [6]; 2.21 µM in assay [4]; 2.18 µM in assay [10]; 2.12 µM in assay [5].

In the case of `CCNC(=S)NNC(=O)Cc1nc2sc3c(c2c(=O)[nH]1)CCCC3`, the concentration for a half-maximal effect (EC50) in [3] is 1.8 µM; in assay [6] it was 0.032 µM; in assay [4], 0.12 µM; in [10], 1.02 µM; in [5], 0.04 µM.

In the case of `CCNC(=S)NNC(=O)Cc1nc2sc(C(=O)OCC)c(C)c2c(=O)[nH]1`, the IC50 in [2] was found to be 1.7 µM; in [7] it was 0.0391 µM. In addition, the EC50 in assay [4] is 0.025 µM; in assay [10], 0.19 µM; in assay [5], 0.089 µM.

`CCOC(=O)c1sc2nc(CC(=O)NNC(=S)Nc3ccccc3)[nH]c(=O)c2c1C`: the IC50 in assay [1] was 1.47 µM; in assay [2] it was 9.3 µM; in assay [7] it was 1.21 µM; in [8], 1500 µM; in [9] it was 0.00156 µM.

As for `CCn1c(S)nnc1Cc1nc2sc3c(c2c(=O)[nH]1)CCCC3`, the IC50 in assay [2] is 1.69 µM. Moreover, the EC50 in assay [3] amounted to 0.13 µM; in assay [4], 1.14 µM; in assay [10] it was 2.08 µM; in assay [5], 2.43 µM.

For the compound `CCn1c(S)nnc1Cc1nc2sc(C(=O)O)c(C)c2c(=O)[nH]1`, the EC50 in assay [3] amounted to 1.16 µM; in assay [6], 2.34 µM; in [4], 1.4 µM; in [10], 1.4 µM; in [5], 0.91 µM.
